# Calls of active or inactive are those of the source. No cut-off for these calls is given here.
# Legend:
# [1] = Drug metabolism in C57BL/6 mouse assessed as psilocin formation at 10 mg/kg, po measured at 24 hrs by LC-MS analysis; format: ADME, organism-based; conditions: in vivo
# [2] = Drug metabolism in human liver microsomes assessed as psilocin formation at 2.5 uM after 120 mins by LC-MS analysis; format: ADME, Microsome; conditions: 2 h
# In short: (§1)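 2.5 μM compound in 50 mM potassium phosphate pH 7.4 with 3 mM MgCl2, 1 mM EDTA and an NADPH regenerating system. Incubated at 37 °C with human liver or intestinal S9 or microsomes (400 μg/mL protein) or 10% human AB serum. Acetonitrile quench, then LC-MS; psilocin concentration read at 120 min.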
# [3] = Metabolic stability in human intestine microsomes assessed as half life at 2.5 uM measured upto 120 mins in presence of NADPH by LC-MS analysis; format: ADME, Microsome; conditions: 2 h
# In short: (§2)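 2.5 μM compound at 37 °C in 50 mM potassium phosphate pH 7.4 with 3 mM MgCl2, 1 mM EDTA and an NADPH regenerating system. […] Sampled at 0–120 min in 20-min steps, acetonitrile quench, LC-MS of parent. T1/2 from one-phase exponential decay fit.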
# Mus musculus [4] = assay: Psychedelic activity in mouse assessed as head-twitch response at 1 mg/kg, po measured after 15 to 30 mins; format: functional, organism-based; conditions: time 15-30 min
# In short: (§3)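 C57BL/6 mice, singly housed for 2 days, with 30-min predose chamber acclimation. Single oral 1 mg/kg dose from 100 mM DMSO stock diluted in 0.9% saline; vehicle 1% DMSO in saline. Video-recorded after dosing; head twitches scored blind per 15-min interval (reference time course) or for the 15–30 min window. n = 2–4; one-way ANOVA.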
# [5] = Drug metabolism in C57BL/6 mouse assessed as psilocin formation at 1 mg/kg, iv measured upto 24 hrs by LC-MS analysis; format: ADME, organism-based; conditions: in vivo
# [6] = Drug metabolism in human serum assessed as psilocin formation at 2.5 uM after 120 mins by LC-MS analysis; format: ADME, cell-free; conditions: 2 h; in short: as §1
# [7] = Drug metabolism in human intestine microsomes assessed as psilocin formation at 2.5 uM after 120 mins by LC-MS analysis; format: ADME, Microsome; conditions: 2 h; in short: as §1
# [8] = Drug metabolism in human intestine S9 fraction assessed as psilocin formation at 2.5 uM after 120 mins by LC-MS analysis; format: ADME, subcellular; conditions: s9, 2 h; in short: as §1
# [9] = Drug metabolism in human liver S9 fraction assessed as psilocin formation at 2.5 uM after 120 mins by LC-MS analysis; format: ADME, subcellular; conditions: s9, 2 h; in short: as §1
# [10] = Metabolic stability in human liver microsomes assessed as half life at 2.5 uM measured upto 120 mins in presence of NADPH by LC-MS analysis; format: ADME, Microsome; conditions: microsomes, 2 h, 2.5 µM; in short: as §2
# [11] = Metabolic stability in human intestine S9 fraction assessed as half life at 2.5 uM measured upto 120 mins in presence of NADPH by LC-MS analysis; format: ADME, subcellular; conditions: s9, 2 h; in short: as §2
# [12] = Metabolic stability in human liver S9 fraction assessed as half life at 2.5 uM measured upto 120 mins in presence of NADPH by LC-MS analysis; format: ADME, subcellular; conditions: s9, 2 h, 2.5 µM; in short: as §2
# [13] = Drug metabolism in po dosed C57BL/6 mouse assessed as psilocin formation measured upto 24 hrs by LC-MS analysis; format: ADME, organism-based; conditions: in vivo, dose 1-10 mg/kg
# [14] = Metabolic stability in human serum assessed as half life at 2.5 uM measured upto 120 mins in presence of NADPH by LC-MS analysis; format: ADME, cell-free; conditions: 2 h; in short: as §2
# [15] = Drug metabolism in C57BL/6 mouse assessed as psilocin AUC(0 to last) at 3 mg/kg, po measured upto 24 hrs by LC-MS analysis; format: ADME, organism-based; design: time < 24 hrs, dose 3 mg/kg, route po; conditions: in vivo
# [16] = Drug metabolism in C57BL/6 mouse assessed as psilocin AUC(0 to last) at 10 mg/kg, po measured upto 24 hrs by LC-MS analysis; format: ADME, organism-based; design: dose 10 mg/kg, time < 24 hrs, route po; conditions: in vivo
# Mus musculus [17] = assay: Anxiolytic activity in mouse assessed as reduction in MCSP induced marble-burying behavior by measuring decrease in number of buried marbles at 1 mg/kg, po measured upto 7 days; format: functional, organism-based; conditions: time <= 7.0 day
# In short: (§4)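 Mixed-sex C57BL/6 mice, singly housed. Stress group: 7-day mild chronic stress paradigm with corticosterone 25 μg/mL in 1% ethanol drinking water plus daily 30-min restraint over the last 5 days; controls unstressed. Single oral dose in saline with 1% DMSO at 2.5 μL/g, given 24 h after stress. 10 marbles on 5 cm bedding; % buried over 20 min on days 1 and 7. Ordinary one-way ANOVA; n = 6–11.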
# [18] = Anxiolytic activity in non-stressed mouse assessed as reduction in marble-burying behavior by measuring decrease in number of buried marbles at 1 mg/kg, po measured upto 7 days; format: toxicity, organism-based; conditions: in vivo, 168 h, time < 7 day; in short: as §4
# [19] = Drug metabolism in C57BL/6 mouse assessed as psilocin Cmax at 10 mg/kg, po measured upto 24 hrs by LC-MS analysis; format: ADME, organism-based; design: time < 24 hrs, dose 10 mg/kg, route po; conditions: in vivo
# [20] = Drug metabolism in C57BL/6 mouse assessed as psilocin Cmax at 3 mg/kg, po measured upto 24 hrs by LC-MS analysis; format: ADME, organism-based; design: dose 3 mg/kg, time < 24 hrs, route po; conditions: in vivo
# Mus musculus [21] = assay: Psychedelic activity in mouse assessed as head-twitch response at 1 mg/kg, po measured upto 90 mins; format: functional, organism-based; in short: as §3
# [22] = Drug metabolism in C57BL/6 mouse assessed as psilocin formation at 10 mg/kg, po measured after 8 hrs by LC-MS analysis; format: ADME, organism-based; conditions: in vivo
compound,measurement,setting,value
CN(C)CCc1c[nH]c2cccc(OC(=O)OCC3CC3)c12,Drug metabolism,[1],Metabolite_Detected
same,Drug metabolism,[2],1.929 µM
same,t1/2,[3],4.52 h
same,Activity,Mus musculus [4],inactive
same,Drug metabolism,[5],Metabolite_Detected
same,Drug metabolism,[6],0.361 µM
same,Drug metabolism,[7],0.157 µM
same,Drug metabolism,[8],0.224 µM
same,Drug metabolism,[9],1.177 µM
same,t1/2,[10],4 min
same,t1/2,[11],5.45 h
same,t1/2,[12],9 min
same,Drug metabolism,[13],Dose-Dependent Effect
same,t1/2,[14],3 min
CN(C)CCc1c[nH]c2cccc(OP(=O)(O)O)c12 [PSILOCYBIN],Drug metabolism,[2],0 µM
same,t1/2,[3],3.25 h
same,AUClast,[15],84.4 ng·h/mL
same,AUClast,[16],397.3 ng·h/mL
same,Activity,Mus musculus [17],Active
same,Activity,[18],Non-Toxic
same,Drug metabolism,[6],0 µM
same,Cmax,[19],243 ng/mL
same,Drug metabolism,[7],0.172 µM
same,Cmax,[20],52.9 ng/mL
same,Drug metabolism,[8],0.621 µM
same,Drug metabolism,[9],0 µM
same,Activity,Mus musculus [21],Active
same,Drug metabolism,[22],Metabolite_Notdetected
same,Drug metabolism,[13],Dose-Dependent Effect

# Reference: ChEMBL document CHEMBL5335796, “Novel Psilocin Prodrugs with Altered Pharmacological Properties as Candidate Therapies for Treatment-Resistant Anxiety Disorders” (J Med Chem, 2024)
